The values that follow come from ChEMBL document CHEMBL3259739, “Synthesis and structure-activity relationship of trisubstituted thiazoles as Cdc7 kinase inhibitors” (Eur J Med Chem, 2014).

Assay [1] has as its target Serine/threonine-protein kinase MARK1 (Homo sapiens) (UniProt Q9P0L2). Description: Inhibition of MARK1 (unknown origin) at 1 uM relative to control; values are per cent of control.
The target of assay [2] is Tyrosine-protein kinase Fyn (Homo sapiens) (UniProt P06241). Nature of the assay: Inhibition of FYN (unknown origin) at 1 uM relative to control; values are per cent of control.
The target in assay [3] is Serine/threonine-protein kinase Nek4 (Homo sapiens) (UniProt P51957). Description: Inhibition of NEK4 (unknown origin) at 1 uM relative to control; values are per cent of control.
Assay [4] has as its target Vascular endothelial growth factor receptor 2 (Homo sapiens) (UniProt P35968). Nature of the assay: Inhibition of VEGFR2 (unknown origin) at 1 uM relative to control. Particulars: values are per cent of control.
The target of assay [5] is High affinity nerve growth factor receptor (Homo sapiens) (UniProt P04629). Nature of the assay: Inhibition of TRKA (unknown origin) at 1 uM relative to control. As to conditions: values are per cent of control. In a few lines:
(§1)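 KinomeSCAN competitive binding panel of 100 kinases; compounds tested at 1 µM in duplicate; read-out is percent […] control.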

Assay [6] has as its target Cyclin-dependent kinase 8 (Homo sapiens) (UniProt P49336). Description: Inhibition of CDK8 (unknown origin) at 1 uM relative to control; values are per cent of control.
Assay [7] concerns the target Dual specificity protein kinase CLK1 (Homo sapiens) (UniProt P49759). Nature of the assay: Inhibition of CLK1 (unknown origin) at 1 uM relative to control; values are per cent of control.
The target in assay [8] is Platelet-derived growth factor receptor beta (Homo sapiens) (UniProt P09619). Description: Inhibition of PDGFRB (unknown origin) at 1 uM relative to control. As to conditions: values are per cent of control. In a few lines:
as §1

Assay [9] concerns the target Cyclin-dependent kinase 2/cyclin E1 (Homo sapiens, UniProt P24941). Description: Inhibition of CDK2/Cyclin-E (unknown origin) using maltose binding protein as substrate by HTRF assay. Type of assay: protein-complex assay.
The target of assay [10] is T1, Phosphatidylinositol 4,5-bisphosphate 3-kinase catalytic subunit delta isoform (Homo sapiens) (UniProt O00329).
T1 sequence (whole entry): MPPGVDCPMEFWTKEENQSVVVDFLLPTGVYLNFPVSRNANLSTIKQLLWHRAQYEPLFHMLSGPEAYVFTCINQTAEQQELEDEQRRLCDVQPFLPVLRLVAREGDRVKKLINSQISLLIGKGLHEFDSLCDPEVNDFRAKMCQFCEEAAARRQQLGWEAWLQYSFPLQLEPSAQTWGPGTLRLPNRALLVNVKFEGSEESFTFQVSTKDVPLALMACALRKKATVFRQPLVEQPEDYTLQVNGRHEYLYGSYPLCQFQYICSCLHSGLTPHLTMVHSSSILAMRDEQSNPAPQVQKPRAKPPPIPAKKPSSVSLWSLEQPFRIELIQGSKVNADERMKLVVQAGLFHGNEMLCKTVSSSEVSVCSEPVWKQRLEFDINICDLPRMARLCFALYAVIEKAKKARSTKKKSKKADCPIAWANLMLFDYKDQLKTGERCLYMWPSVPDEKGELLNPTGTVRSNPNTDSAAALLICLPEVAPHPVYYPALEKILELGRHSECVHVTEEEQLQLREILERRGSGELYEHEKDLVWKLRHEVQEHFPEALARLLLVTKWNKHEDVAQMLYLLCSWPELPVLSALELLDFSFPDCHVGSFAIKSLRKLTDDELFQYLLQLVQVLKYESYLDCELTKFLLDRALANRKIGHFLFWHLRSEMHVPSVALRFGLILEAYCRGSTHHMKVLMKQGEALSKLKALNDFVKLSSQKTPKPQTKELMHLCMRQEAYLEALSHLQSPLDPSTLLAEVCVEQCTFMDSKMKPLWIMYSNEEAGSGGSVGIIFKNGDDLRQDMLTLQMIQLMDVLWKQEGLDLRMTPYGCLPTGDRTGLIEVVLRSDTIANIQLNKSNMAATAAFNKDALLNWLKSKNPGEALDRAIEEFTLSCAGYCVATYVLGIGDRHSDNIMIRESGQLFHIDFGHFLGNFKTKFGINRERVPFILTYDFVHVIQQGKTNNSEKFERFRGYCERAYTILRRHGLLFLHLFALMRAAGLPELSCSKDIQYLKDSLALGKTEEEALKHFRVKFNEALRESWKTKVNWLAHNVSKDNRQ
Nature of the assay: Inhibition of PIK3CD (unknown origin) at 1 uM relative to control. As to conditions: values are per cent of control. The method, boiled down: as §1

The target of assay [11] is RAC-beta serine/threonine-protein kinase (Homo sapiens) (UniProt P31751). Description: Inhibition of AKT2 (unknown origin) at 1 uM relative to control; values are per cent of control.
In assay [12] the target is Serine/threonine-protein kinase mTOR (Homo sapiens) (UniProt P42345). Description: Inhibition of MTOR (unknown origin) at 1 uM relative to control; values are per cent of control.
The target of assay [13] is Bone morphogenetic protein receptor type-1A (Homo sapiens) (UniProt P36894). Description: Inhibition of BMPR1A (unknown origin) at 1 uM relative to control; values are per cent of control.
Assay [14] deals with Mitogen-activated protein kinase kinase kinase kinase 1 (Homo sapiens) (UniProt Q92918). Nature of the assay: Inhibition of HPK1 (unknown origin) at 1 uM relative to control; values are per cent of control.
The target in assay [15] is Serine/threonine-protein kinase PLK1 (Homo sapiens) (UniProt P53350). Nature of the assay: Inhibition of PLK1 (unknown origin) at 1 uM relative to control. Particulars: values are per cent of control. In a few lines: as §1
In assay [16] the target is Hepatocyte growth factor receptor (Homo sapiens) (UniProt P08581). Nature of the assay: Inhibition of MET (unknown origin) at 1 uM relative to control; values are per cent of control.
The target of assay [17] is T2, Serine/threonine-protein kinase Chk1 (Homo sapiens) (UniProt O14757).
T2 sequence (whole entry): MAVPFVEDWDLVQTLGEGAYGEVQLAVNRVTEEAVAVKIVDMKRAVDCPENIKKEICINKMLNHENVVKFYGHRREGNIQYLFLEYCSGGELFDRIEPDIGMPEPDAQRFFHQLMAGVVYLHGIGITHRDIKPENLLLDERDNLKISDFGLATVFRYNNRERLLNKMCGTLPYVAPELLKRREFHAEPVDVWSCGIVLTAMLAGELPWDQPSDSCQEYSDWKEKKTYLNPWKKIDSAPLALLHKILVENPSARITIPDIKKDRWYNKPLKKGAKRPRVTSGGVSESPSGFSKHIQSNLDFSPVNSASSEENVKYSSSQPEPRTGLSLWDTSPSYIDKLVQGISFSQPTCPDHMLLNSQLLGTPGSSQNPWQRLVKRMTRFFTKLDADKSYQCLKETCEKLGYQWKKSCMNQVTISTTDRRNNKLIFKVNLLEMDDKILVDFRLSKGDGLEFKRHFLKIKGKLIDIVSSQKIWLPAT
Nature of the assay: Inhibition of CHEK1 (unknown origin) at 1 uM relative to control; values are per cent of control.

Structures are written as SMILES. pIC50: −log10 of the molar value.

Chain of Serine/threonine-protein kinase Nek4 (Homo sapiens) (P51957 whole entry, looked up): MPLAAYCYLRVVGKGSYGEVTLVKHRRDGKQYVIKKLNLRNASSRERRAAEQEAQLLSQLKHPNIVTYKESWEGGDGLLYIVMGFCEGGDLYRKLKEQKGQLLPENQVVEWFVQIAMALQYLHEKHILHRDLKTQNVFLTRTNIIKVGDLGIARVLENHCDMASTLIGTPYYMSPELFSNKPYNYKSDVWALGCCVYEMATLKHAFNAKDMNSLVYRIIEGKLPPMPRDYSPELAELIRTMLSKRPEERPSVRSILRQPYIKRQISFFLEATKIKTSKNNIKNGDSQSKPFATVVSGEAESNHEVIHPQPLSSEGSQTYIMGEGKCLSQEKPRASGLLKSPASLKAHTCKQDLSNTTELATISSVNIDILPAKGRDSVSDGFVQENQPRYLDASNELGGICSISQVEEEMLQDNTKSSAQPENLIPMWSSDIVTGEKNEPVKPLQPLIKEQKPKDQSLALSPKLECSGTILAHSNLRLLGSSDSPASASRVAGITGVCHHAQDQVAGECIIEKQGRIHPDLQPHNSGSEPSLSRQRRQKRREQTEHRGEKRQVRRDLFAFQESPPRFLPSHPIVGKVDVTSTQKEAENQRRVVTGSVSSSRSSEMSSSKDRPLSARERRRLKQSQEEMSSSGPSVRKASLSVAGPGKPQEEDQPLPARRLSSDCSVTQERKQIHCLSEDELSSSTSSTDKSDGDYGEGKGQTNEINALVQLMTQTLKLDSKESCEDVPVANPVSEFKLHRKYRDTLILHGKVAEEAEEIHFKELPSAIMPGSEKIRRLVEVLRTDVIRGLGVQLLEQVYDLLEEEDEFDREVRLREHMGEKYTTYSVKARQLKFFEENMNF
Chain of Serine/threonine-protein kinase MARK1 (Homo sapiens) (Q9P0L2 whole entry, looked up): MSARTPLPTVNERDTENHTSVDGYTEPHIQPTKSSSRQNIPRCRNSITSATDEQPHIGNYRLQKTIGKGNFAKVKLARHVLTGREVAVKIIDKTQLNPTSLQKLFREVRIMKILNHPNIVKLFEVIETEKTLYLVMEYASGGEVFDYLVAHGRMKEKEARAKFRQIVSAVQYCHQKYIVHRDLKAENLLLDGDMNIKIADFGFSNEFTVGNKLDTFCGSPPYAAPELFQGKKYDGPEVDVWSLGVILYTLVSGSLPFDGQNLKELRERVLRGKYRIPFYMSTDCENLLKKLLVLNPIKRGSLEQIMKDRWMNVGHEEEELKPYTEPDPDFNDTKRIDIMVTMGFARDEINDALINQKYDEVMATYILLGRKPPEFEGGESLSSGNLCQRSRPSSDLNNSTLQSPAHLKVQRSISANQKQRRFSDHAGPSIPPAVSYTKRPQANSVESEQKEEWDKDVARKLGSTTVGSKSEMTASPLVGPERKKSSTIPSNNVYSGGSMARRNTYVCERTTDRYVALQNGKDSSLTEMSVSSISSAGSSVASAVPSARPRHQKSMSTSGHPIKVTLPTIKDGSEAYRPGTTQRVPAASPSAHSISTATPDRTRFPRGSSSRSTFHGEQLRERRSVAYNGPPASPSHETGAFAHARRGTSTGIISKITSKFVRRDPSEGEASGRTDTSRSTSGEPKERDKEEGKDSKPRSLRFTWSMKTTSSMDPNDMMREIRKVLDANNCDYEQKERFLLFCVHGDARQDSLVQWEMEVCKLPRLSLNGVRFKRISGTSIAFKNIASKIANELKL
Chain of RAC-beta serine/threonine-protein kinase (Homo sapiens) (P31751 whole entry): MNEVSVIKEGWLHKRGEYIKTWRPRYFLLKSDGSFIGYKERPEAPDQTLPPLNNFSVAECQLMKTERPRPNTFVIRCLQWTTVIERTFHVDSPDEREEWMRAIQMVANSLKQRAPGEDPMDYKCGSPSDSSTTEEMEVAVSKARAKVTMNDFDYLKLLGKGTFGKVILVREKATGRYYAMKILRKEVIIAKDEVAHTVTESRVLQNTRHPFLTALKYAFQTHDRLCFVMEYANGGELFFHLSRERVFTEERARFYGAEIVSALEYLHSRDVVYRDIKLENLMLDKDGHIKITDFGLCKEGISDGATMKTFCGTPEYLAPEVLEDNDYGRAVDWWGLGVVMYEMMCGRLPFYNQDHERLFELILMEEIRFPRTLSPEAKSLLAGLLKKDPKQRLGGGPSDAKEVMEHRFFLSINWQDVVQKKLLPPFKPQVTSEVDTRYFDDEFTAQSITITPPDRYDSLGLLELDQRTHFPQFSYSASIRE
Chain of Mitogen-activated protein kinase kinase kinase kinase 1 (Homo sapiens) (Q92918 whole entry, looked up): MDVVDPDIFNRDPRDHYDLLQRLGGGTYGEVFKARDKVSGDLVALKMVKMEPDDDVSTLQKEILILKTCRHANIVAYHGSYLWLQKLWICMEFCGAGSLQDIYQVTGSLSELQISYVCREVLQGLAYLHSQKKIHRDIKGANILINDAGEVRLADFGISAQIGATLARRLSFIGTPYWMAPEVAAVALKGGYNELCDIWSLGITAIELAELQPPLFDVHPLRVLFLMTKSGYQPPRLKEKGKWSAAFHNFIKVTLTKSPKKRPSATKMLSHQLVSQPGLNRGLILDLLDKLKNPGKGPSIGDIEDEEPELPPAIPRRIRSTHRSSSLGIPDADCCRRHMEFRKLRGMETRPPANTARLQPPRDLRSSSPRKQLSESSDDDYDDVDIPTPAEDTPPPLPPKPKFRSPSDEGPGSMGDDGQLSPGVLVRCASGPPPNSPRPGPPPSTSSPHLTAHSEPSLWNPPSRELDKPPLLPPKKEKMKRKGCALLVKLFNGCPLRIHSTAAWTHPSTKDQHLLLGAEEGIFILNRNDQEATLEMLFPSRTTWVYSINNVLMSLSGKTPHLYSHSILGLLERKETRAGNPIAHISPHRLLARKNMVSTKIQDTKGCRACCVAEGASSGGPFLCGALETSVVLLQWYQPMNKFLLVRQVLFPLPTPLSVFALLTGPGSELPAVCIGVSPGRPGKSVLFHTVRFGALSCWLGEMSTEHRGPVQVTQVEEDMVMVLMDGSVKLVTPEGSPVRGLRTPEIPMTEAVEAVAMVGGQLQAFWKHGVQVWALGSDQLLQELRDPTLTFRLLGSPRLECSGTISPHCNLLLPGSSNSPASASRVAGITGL
Chain of Platelet-derived growth factor receptor beta (Homo sapiens) (P09619 whole entry): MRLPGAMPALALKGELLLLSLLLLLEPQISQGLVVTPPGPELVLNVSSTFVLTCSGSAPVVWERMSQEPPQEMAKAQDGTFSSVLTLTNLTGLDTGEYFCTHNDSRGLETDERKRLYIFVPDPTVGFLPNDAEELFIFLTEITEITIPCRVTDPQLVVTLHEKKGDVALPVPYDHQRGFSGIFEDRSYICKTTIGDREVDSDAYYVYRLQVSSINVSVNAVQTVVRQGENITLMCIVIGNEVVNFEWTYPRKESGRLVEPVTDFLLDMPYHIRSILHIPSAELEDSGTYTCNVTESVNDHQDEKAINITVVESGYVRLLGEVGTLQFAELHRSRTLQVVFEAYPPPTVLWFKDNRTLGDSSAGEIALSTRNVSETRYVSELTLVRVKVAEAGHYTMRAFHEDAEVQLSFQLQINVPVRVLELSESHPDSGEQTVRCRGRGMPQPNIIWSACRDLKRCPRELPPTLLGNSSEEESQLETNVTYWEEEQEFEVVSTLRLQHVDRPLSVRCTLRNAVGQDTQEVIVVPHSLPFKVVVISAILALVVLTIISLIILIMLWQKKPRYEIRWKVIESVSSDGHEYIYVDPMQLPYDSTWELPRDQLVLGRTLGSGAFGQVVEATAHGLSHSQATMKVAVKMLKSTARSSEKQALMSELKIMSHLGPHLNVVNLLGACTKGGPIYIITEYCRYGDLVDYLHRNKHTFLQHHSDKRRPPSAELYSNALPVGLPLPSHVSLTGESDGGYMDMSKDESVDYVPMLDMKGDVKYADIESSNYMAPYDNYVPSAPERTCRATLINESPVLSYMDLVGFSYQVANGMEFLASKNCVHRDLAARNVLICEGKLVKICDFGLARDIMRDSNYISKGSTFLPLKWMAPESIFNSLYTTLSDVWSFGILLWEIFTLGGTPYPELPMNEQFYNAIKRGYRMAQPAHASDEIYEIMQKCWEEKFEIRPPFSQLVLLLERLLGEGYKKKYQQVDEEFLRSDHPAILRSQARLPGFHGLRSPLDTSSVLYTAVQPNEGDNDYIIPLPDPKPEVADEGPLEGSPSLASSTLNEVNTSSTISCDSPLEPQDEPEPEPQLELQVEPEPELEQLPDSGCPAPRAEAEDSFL
Chain of Dual specificity protein kinase CLK1 (Homo sapiens) (P49759 whole entry, looked up): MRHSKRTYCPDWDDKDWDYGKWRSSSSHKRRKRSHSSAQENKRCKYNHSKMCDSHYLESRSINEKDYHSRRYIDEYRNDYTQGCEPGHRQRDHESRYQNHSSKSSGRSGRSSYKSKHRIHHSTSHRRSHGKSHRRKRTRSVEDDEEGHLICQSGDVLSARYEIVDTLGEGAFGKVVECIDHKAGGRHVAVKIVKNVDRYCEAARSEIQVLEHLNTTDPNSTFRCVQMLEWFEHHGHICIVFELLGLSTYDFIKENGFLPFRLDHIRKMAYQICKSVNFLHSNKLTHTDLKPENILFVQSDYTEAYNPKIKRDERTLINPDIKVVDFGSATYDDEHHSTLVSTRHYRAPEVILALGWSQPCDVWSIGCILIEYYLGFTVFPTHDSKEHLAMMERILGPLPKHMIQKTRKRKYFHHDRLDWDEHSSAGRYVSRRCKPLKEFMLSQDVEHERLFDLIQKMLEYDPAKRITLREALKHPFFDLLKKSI
Chain of Tyrosine-protein kinase Fyn (Homo sapiens) (P06241 2-537 limits assumed): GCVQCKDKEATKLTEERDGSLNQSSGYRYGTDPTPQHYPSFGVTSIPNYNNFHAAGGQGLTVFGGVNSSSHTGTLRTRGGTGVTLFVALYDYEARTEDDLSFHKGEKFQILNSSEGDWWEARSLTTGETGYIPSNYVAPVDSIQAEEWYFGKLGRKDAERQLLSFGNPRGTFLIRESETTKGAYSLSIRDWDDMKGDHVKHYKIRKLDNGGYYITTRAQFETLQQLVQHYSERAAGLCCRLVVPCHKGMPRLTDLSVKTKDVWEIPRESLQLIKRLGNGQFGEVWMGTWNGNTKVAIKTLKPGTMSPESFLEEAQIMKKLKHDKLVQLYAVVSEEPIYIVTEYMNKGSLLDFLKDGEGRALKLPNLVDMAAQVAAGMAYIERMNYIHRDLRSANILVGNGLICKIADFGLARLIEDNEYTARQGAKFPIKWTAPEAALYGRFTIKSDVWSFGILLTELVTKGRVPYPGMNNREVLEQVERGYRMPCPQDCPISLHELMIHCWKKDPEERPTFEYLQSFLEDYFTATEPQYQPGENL

`CCOC(=O)c1sc(-c2ccncc2)nc1O`: the residual activity in [1] amounted to 100%; in assay [2], 100%; in assay [3] it was 100%; in assay [6] it was 82%; in assay [7], 90%; in assay [11], 96%. For the same compound, the residual activity was 93% in assay [12]; 82% in [13]; 81% in assay [14]; 81% in [16]; 100% in [17]. Also, the residual binding, % of control in assay [4] was found to be 74%; in assay [5], 100%; in [8], 89%; in [10], 97%; in assay [15], 100%. The compound also had a pIC50 in assay [9] of less than 3.90.

Consider `NC(=O)c1sc(-c2ccnc(N)n2)nc1-c1ccc(Cl)cc1Cl`, for which the residual activity in assay [1] was determined as 100%; in assay [2], 76%; in assay [3] it was 93%; in assay [6] it was 97%; in assay [7], 1.3%; in [11], 100%. In addition, the residual activity in assay [12] stood at 93%; in assay [13], 94%; in assay [14], 64%; in assay [16] it was 88%; in assay [17], 100%. Moreover, the residual binding, % of control in [4] is 56%; in assay [5], 100%; in assay [8] it was 52%; in assay [10], 78%; in assay [15], 100%. For the same compound, the pIC50 in assay [9] was 5.74.

Turning to `COc1ccc(-c2nc(-c3ccnc(N)n3)sc2C(N)=O)c(Cl)c1`, the residual activity is 100% in assay [1]; 87% in [2]; 76% in assay [3]; 84% in assay [6]; 2.3% in assay [7]; 100% in [11]. The residual activity in [12] stood at 74%; in assay [13], 81%; in assay [14], 100%; in assay [16] it was 86%; in assay [17], 78%. Moreover, the residual binding, % of control stood at 92% in assay [4]; 92% in assay [5]; 62% in [8]; 55% in [10]; 88% in assay [15]. This compound also gave a pIC50 in assay [9] of 4.97.
